From ChEMBL document CHEMBL4834453, “Discovery of N-(6-(5-fluoro-2-(piperidin-1-yl)phenyl)pyridazin-3-yl)-1-(tetrahydro-2H-pyran-4-yl)methanesulfonamide as a brain-permeable and metabolically stable kynurenine monooxygenase inhibitor” (Bioorg Med Chem Lett, 2021) come the findings set out here.

Series [1] can be described thus: Metabolic stability in rat liver microsomes assessed as intrinsic clearance incubated for 30 mins in presence of NADPH measured per mg protein. In kind it is ADME, Microsome. As to conditions: for CLH: microsomes, 0.5 h; for microsomal CLint: liver microsomes, read-out: CLH. A digest of the protocol:
(§1)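 Compound incubated with human or rat hepatic microsomes plus NADPH at 37 °C for 30 min. Intrinsic clearance expressed as μL/min/mg protein.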
(Liver microsomes are vesicles of endoplasmic reticulum, rich in cytochrome P450 enzymes.)

The nature of series [2]: Metabolic stability in human liver microsomes assessed as intrinsic clearance incubated for 30 mins in presence of NADPH measured per mg protein. In kind it is ADME, Microsome. The settings on record: for microsomal CLint: liver microsomes, read-out: CLH. A digest of the protocol: as §1
Series [3] can be described thus: Glutathione reactivity assessed as dansylatedGSH-compound conjugate formation in presence of human liver microsomes by fluorescence detector based HPLC analysis. The series is classed as physicochemical. In short, it runs like this: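 Reactive metabolite trapping: compound incubated with dansylated glutathione and human liver microsomes. dGSH-conjugate quantified by HPLC with fluorescence detection and reported in μmol/L.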

Series [4] can be described thus: Drug concentration in mouse brain at 2 mg/kg, po measured per gm of tissue. The series is classed as ADME, organism-based. The settings on record: in vivo. In short, it runs like this:
(§2)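 Mouse PK after a single oral dose (2 mg/kg; 10 mg/kg where marked). Plasma concentration given in ng/mL and brain concentration in ng/g tissue. Brain/plasma ratio computed from these. Values given as mean ± spread.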

A short description of series [5]: Ratio of drug concentration in brain to plasma in mouse at 2 mg/kg, po. In kind it is ADME, organism-based. The settings on record: read-out: BPR. A digest of the protocol:
as §2

Series [6] can be described thus: Plasma concentration in mouse at 2 mg/kg, po. In kind it is ADME, organism-based. As to conditions: in vivo. In short, it runs like this: as §2
Series [7] is described as follows: Ratio of drug concentration in brain to plasma in mouse at 10 mg/kg, po. As to conditions: read-out: BPR. In kind it is ADME, organism-based. A digest of the protocol: as §2
Series [8] in a line: Clearance in mouse. The series is classed as ADME, organism-based. The settings on record: in vivo.
Series [9] in a line: Solubility of the compound at pH 7.4. As to conditions: buffer. In kind it is physicochemical.
The nature of series [10]: Plasma concentration in mouse at 10 mg/kg, po. The series is classed as ADME, organism-based. The settings on record: in vivo. A digest of the protocol:
as §2

Series [11] can be described thus: Drug concentration in mouse brain at 10 mg/kg, po measured per gm of tissue. The series is classed as ADME, organism-based. The settings on record: in vivo. In short, it runs like this:
as §2

Series [12] is described as follows: Half life in mouse. The series is classed as ADME, organism-based. The settings on record: in vivo.
The nature of series [13]: Solubility of the compound at pH 1.2. The series is classed as physicochemical. As to conditions: buffer.
Series [14] in a line: Ratio of drug level in cynomolgus monkey striatum to plasma at 5 mg/kg, po measured after 2 hrs of administration.
A short description of series [15]: Plasma concentration in cynomolgus monkey at 5 mg/kg, po measured after 2 hrs of administration. In kind it is ADME, organism-based, Macaca fascicularis. A digest of the protocol:
(§3)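 Cynomolgus monkeys (n=2) dosed orally. Blood and brain collected 2 h after dosing. Plasma (ng/mL) and striatum (ng/g) concentrations measured and the striatum/plasma ratio taken per animal and as the mean. Brain free concentration derived using protein binding ratio.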

A short description of series [16]: Drug uptake in cynomolgus monkey striatum at 5 mg/kg, po measured after 2 hrs of administration. The series is classed as ADME, organism-based, Macaca fascicularis. The settings on record: read-out: Drug uptake. A digest of the protocol: as §3

Values after ≈ are worked out from the molar mass of the structure shown.

In the case of `COCCCS(=O)(=O)Nc1ccc(-c2cc(F)ccc2N2CCCCC2)nn1`, the CLH is 0.045 µL/min/mg in series [1] and 0.026 µL/min/mg in [2] (microsomes, 0.5 h). The Drug metabolism in series [3] is 0 µmol/mL.

In the case of `Cc1ccc(S(=O)(=O)Nc2ccc(-c3c(F)cccc3N3CCCCC3)nn2)cc1`, the microsomal CLint in [1] amounted to 0.339 µL/min/mg; in series [2], 0.478 µL/min/mg. The same molecule came in with a Ct in series [4] of 79 ng/g. The Kp in series [5] came to 0.28. Moreover, the Cp in series [6] was determined as 284 ng/mL. The Drug metabolism in [3] turned out to be 0.000637 µmol/mL.

`O=S(=O)(CC1CCCCO1)Nc1ccc(-c2cc(F)ccc2N2CCCCC2)nn1` (stereo unspecified): the microsomal CLint was 0.435 µL/min/mg in series [1] and 0.139 µL/min/mg in [2]. Besides, the Drug metabolism in series [3] worked out at 0 µmol/mL.

Take `CC(C)CS(=O)(=O)Nc1ccc(-c2cc(F)ccc2N2CCCCC2)nn1`: the microsomal CLint in series [1] came to 0.483 µL/min/mg; in series [2], 0.375 µL/min/mg. Further, in series [3], the Drug metabolism came to 0.00011 µmol/mL.

With `Cc1ccc(S(=O)(=O)Nc2ccc(-c3ccccc3N3CCCCC3)nn2)cc1`, in series [7], the Kp was determined as 0.28. The figures for the microsomal CLint in series [1] and in [2] were 0.395 µL/min/mg and 1.07 µL/min/mg, respectively. Further, the clearance (in general, a measure of how efficiently the substance is removed, as volume per time) in series [8] was 67 mL/min/kg. For the same molecule, the figures for the solubility in series [9] and in [13] were < 1 µg/mL and 163 µg/mL (≈ 399 µM), respectively. In series [10], this molecule gave a Cp of 808 ng/mL. Besides, the Ct in series [11] worked out at 230 ng/g. Moreover, in series [3], the Drug metabolism worked out at 0.000852 µmol/mL. In series [12], the half-life (usually the time needed for the level to fall by half in the phase considered) was 18 min.

Regarding `O=S(=O)(CC1CCCC1)Nc1ccc(-c2cc(F)ccc2N2CCCCC2)nn1`, the microsomal CLint in series [1] was 1.6 µL/min/mg; in series [2] it was 0.703 µL/min/mg. In addition, in [3], the Drug metabolism was found to be 0.00049 µmol/mL.

Regarding `O=S(=O)(CC(F)(F)F)Nc1ccc(-c2cc(F)ccc2N2CCCCC2)nn1`, the results for the microsomal CLint in series [1] and in [2] were 0.265 µL/min/mg and 0.569 µL/min/mg, respectively. Moreover, the Drug metabolism in series [3] worked out at 0 µmol/mL.

With `COCCS(=O)(=O)Nc1ccc(-c2cc(F)ccc2N2CCCCC2)nn1`, the CLH in series [1] was 0.05 µL/min/mg. Besides, the microsomal CLint in series [2] came out at 0.179 µL/min/mg. Also, the Drug metabolism in series [3] worked out at 0 µmol/mL.

Regarding `O=C(O)c1cc(-c2ccc(Cl)c(OC3CC3)c2)ncn1`, the Kp at 2 h in series [14] was found to be 0.004. The figures for the concentration at 2 h in series [15] and in series [16] were 15600 ng/mL and 64.8 ng/g, respectively.

Turning to `CCS(=O)(=O)Nc1ccc(-c2cc(F)ccc2N2CCCCC2)nn1`, the figures for the microsomal CLint in series [1] and in [2] were < 0.05 µL/min/mg and 0.156 µL/min/mg, respectively. Besides, the Drug metabolism in [3] is 0 µmol/mL.

Turning to `CCCS(=O)(=O)Nc1ccc(-c2cc(F)ccc2N2CCCCC2)nn1`, the microsomal CLint in series [1] was found to be 0.168 µL/min/mg; in [2], 0.179 µL/min/mg. For the same molecule, the Drug metabolism in series [3] is 0 µmol/mL.

With `Cc1ccc(S(=O)(=O)Nc2ccc(-c3cccc(F)c3N3CCCCC3)nn2)cc1`, the figures for the microsomal CLint in series [1] and in series [2] were 0.518 µL/min/mg and 0.178 µL/min/mg, respectively. For the same molecule, the Drug metabolism in [3] was 0.000146 µmol/mL.
